Assay results taken from ChEMBL document CHEMBL2412989, “Antiproliferative activity on human prostate carcinoma cell lines of new peptidomimetics containing the spiroazepinoindolinone scaffold” (Bioorg Med Chem, 2013).
Calls of active or inactive are those of the source. No cut-off for these calls is given here.

Legend:
[1] = molecular target: T1, Growth hormone secretagogue receptor type 1 (Homo sapiens, UniProt Q92847); experiment: Induction of GHS-R1a-mediated ERK1/2 phosphorylation in human DU145 cells at 10^-6 M after 10 mins by Western blot analysis in presence of D-Lys-GHRP-6; type: cell-based; conditions: DU-145
T1 sequence (Q92847 whole entry): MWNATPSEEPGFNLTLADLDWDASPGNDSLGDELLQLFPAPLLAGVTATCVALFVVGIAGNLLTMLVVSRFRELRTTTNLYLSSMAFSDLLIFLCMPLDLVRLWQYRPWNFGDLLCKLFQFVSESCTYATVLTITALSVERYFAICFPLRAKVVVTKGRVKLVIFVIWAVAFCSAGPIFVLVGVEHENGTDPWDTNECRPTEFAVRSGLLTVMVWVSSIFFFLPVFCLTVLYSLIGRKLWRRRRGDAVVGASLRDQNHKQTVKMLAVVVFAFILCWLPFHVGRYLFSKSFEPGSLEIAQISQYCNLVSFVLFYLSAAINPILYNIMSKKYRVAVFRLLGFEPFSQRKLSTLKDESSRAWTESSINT
Summary of the method: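 Western blot of ERK1/2 phosphorylation in 16 h serum-starved DU145 cells. Cells pretreated 1 h with 10^-6 M D-Lys3-GHRP-6, then exposed 10 min to compound. pERK1/2 (1:150) and total ERK1/2 (1:1000) antibodies, overnight 4 °C, peroxidase secondary. Mean ± SD, three independent experiments, one-way ANOVA.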

[2] = molecular target: T1, Growth hormone secretagogue receptor type 1; experiment: Induction of GHS-R1a-mediated ERK1/2 phosphorylation in human DU145 cells at 10^-9 to 10^-6 M after 10 mins by Western blot analysis; type: cell-based; conditions: DU-145
Summary of the method: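 DU145 cells serum-starved 16 h, then exposed to compound (10^-6 or 10^-9 M) for 10 min. Lysed in T-PER with protease inhibitors, protein by BCA. SDS-PAGE, nitrocellulose transfer, 5% milk/TBST block. Probed overnight at 4 °C with anti-pERK1/2 (1:150) and anti-ERK1/2 (1:1000), then peroxidase secondary 2 h RT. Mean ± SD of three independent experiments, one-way ANOVA.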

DU-145 [3] = experiment: Antiproliferative activity against human DU145 cells assessed as growth inhibition at 10^-9 M after 48 hrs by BrdU-incorporation assay relative to untreated cells in presence of GHS-R1a antagonist D-Lys-GHRP-6; type: functional, cell-based
Summary of the method: (§1)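 BrdU-incorporation proliferation assay in DU145 cells. Cells seeded at 5 × 10^4/well, 24 h, then switched to RPMI 1640/5% charcoal-stripped FBS containing compound together with GHS-R1a antagonist D-Lys3-GHRP-6 at 10^-6 M. BrdU pulse 4 h before end. Eu-anti-BrdU time-resolved fluorescence, blank from cell-free wells. Mean of ≥3 experiments in 8 replicates, relative to untreated cells.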

DU-145 [4] = experiment: Antiproliferative activity against human DU145 cells assessed as growth inhibition at 10^-6 M after 48 hrs by BrdU-incorporation assay relative to untreated cells in presence of GHS-R1a antagonist D-Lys-GHRP-6; type: functional, cell-based; summary of the method: as §1
DU-145 [5] = experiment: Antiproliferative activity against human DU145 cells assessed as growth inhibition at 10^-9 M after 48 hrs by BrdU-incorporation assay relative to untreated cells; type: functional; conditions: DU-145, 48 h, read-out: GI
Summary of the method: (§2)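 DU145 prostate carcinoma cells (ATCC) kept in RPMI 1640/5% FBS. 5 × 10^4 cells/well seeded, 24 h at 37 °C, 5% CO2. Medium then replaced by RPMI 1640/5% charcoal-stripped FBS with compound. BrdU added 4 h before end of incubation. Fixed cells probed with Eu-conjugated anti-BrdU (0.5 µg/mL), time-resolved fluorescence read. Cell-free wells used as blank. Mean of ≥3 experiments, 8 replicates each, expressed vs untreated cells.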

DU-145 [6] = experiment: Antiproliferative activity against human DU145 cells assessed as growth inhibition at 10^-6 M after 48 hrs by BrdU-incorporation assay relative to untreated cells; type: functional; conditions: DU-145, 48 h, read-out: GI; summary of the method: as §2
[7] = Agonist activity at GHS-R1a in rat pituitary cells; type: cell-based; conditions: Pituitary gland cell
[8] = molecular target: T1, Growth hormone secretagogue receptor type 1; experiment: Agonist activity at GHS-R1a (unknown origin)

| SMILES | inhibition of growth at 0.001 µM (DU-145 [5]) [%] | inhibition of growth at 1 µM (DU-145 [6]) [%] | other results |
| --- | --- | --- | --- |
| CC(C)(N)C(=O)N[C@@H](Cc1c[nH]c2ccccc12)C(=O)N1CCC[C@@]2(CC1)C(=O)Nc1ccccc12 | -20 | -27 | Activity [1]: inactive; Activity [2]: Active; growth inhibition (GI) (DU-145 [3]): inactive; growth inhibition (GI) (DU-145 [4]): inactive |
| CC(C)(N)C(=O)N[C@H](Cc1c[nH]c2ccccc12)C(=O)N1CCC[C@@]2(CC1)C(=O)Nc1ccccc12 | -4.8 | -5.5 | – |
| CC(C)(N)C(=O)N[C@@H](Cc1c[nH]c2ccccc12)C(=O)N1CCC[C@]2(CC1)C(=O)Nc1ccccc12 | -10 | -15 | – |
| CC(C)(N)C(=O)N[C@H](COCc1ccccc1)C(=O)N1CCC2(CC1)CN(S(C)(=O)=O)c1ccccc12 [IBUTAMOREN] | – | – | EC50 [7]: 1.3 nM |
| CC(C)(N)C(=O)N[C@H](Cc1c[nH]c2ccccc12)C(=O)N1CCC2(CC1)C[C@H](O)c1ccccc12 | – | – | EC50 [8]: 0.6 nM |
| CC(=O)NC(C)(C)C(=O)N[C@@H](Cc1c[nH]c2ccccc12)C(=O)N1CCC[C@@]2(CC1)C(=O)Nc1ccccc12 | 1.2 | 2.1 | – |
| CCCCCCCC(=O)OC[C@H](NC(=O)CNC(=O)[C@@H](N)CCCNC(=N)N)C(=O)N[C@@H](CO)C(=O)N[C@@H](Cc1ccccc1)C(=O)N[C@@H](CC(C)C)C(=O)N[C@@H](CO)C(=O)N1CCC[C@H]1C(=O)N[C@@H](CCC(=O)O)C(=O)N[C@@H](Cc1cnc[nH]1)C(=O)N[C@@H](CCC(N)=O)C(=O)N[C@@H](CCCCN)C(=O)N[C@@H](C)C(=O)N[C@@H](CCC(N)=O)C(=O)N[C@@H](CCC(N)=O)C(=O)N[C@@H](CCCNC(=N)N)C(=O)N[C@@H](CCCCN)C(=O)N[C@@H](CCC(=O)O)C(=O)N[C@@H](CO)C(=O)N[C@@H](CCCCN)C(=O)N[C@@H](CCCCN)C(=O)N1CCC[C@H]1C(=O)N1CCC[C@H]1C(=O)N[C@@H](C)C(=O)N[C@@H](CCCCN)C(=O)N[C@@H](CC(C)C)C(=O)N[C@@H](CCC(N)=O)C(=O)N1CCC[C@H]1C(=O)O [GHRELIN] | -38 | -25 | Activity [2]: Active; growth inhibition (GI) (DU-145 [3]): inactive; growth inhibition (GI) (DU-145 [4]): inactive |
| CC(C)(N)C(=O)N[C@H](Cc1c[nH]c2ccccc12)C(=O)N1CCC[C@]2(CC1)C(=O)Nc1ccccc12 | -2.4 | 9.7 | – |
